Source: ChEMBL document CHEMBL5096226, “Structure-Activity Relationship Study of Momordica Saponin II Derivatives as Vaccine Adjuvants” (J Med Chem, 2022)
Calls of active or inactive are those of the source.

Assays:
Assay type in all cases: functional, organism-based
Mus musculus [1] = test: Immuno-adjuvant activity in BALB/c mouse assessed as increase in intracellular level of INFgamma in spleen CD8+ cells at 50 ug, sc administered on day 0, 14 and 28 and measured at week 6 post immunization by flow cytometry analysis; conditions: dose 50.0 µg, time 6.0 weeks
Summary of the method: (§1)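 Female BALB/c mice (8–10 wk, six per group) given OVA 20 μg s.c. with adjuvant on days 0, 14, 28; spleens taken at week 6. Splenocytes stained with viability dye, Fc-blocked, surface-stained 30 min. For intracellular cytokines, cells stimulated 5 h with leukocyte activation cocktail plus GolgiPlug, then fixed/permeabilized. IL-21 detected with IL-21R Fc chimera. All steps at 4 °C. Read as MFI, mean ± SEM.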

Mus musculus [2] = test: Immuno-adjuvant activity in BALB/c mouse assessed as increase in CD19+ B cells in spleen at 50 ug, sc administered on day 0, 14 and 28 and measured at week 6 post immunization by flow cytometry analysis; conditions: dose 50.0 µg, time 6.0 weeks
Summary of the method: (§2)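 Female BALB/c mice (8–10 wk, six per group), OVA 20 μg s.c. plus adjuvant on days 0, 14, 28; spleens collected week 6. Single-cell splenocyte suspensions stained and analysed by flow cytometry. TFH gated PD-1+Bcl6+Foxp3−CD4+CD3+, TFR PD-1+Bcl6+Foxp3+CD4+CD3+, dark zone GC B cells CXCR4hiCD86loFas+GL-7+CD19+. Steps at 4 °C. Mean ± SEM; unpaired t tests.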

Mus musculus [3] = test: Immuno-adjuvant activity in BALB/c mouse Splenocyte assessed as increase in CD4+ surface expression of PD-1 at 50 ug, sc administered on day 0, 14 and 28 and measured at week 6 post immunization by flow cytometry analysis; conditions: dose 50.0 µg, time 6.0 weeks; summary of the method: as §1
Mus musculus [4] = test: Immuno-adjuvant activity in BALB/c mouse assessed as increase in intracellular level of INFgamma in spleen CD4+ cells at 50 ug, sc administered on day 0, 14 and 28 and measured at week 6 post immunization by flow cytometry analysis; conditions: dose 50.0 µg, time 6.0 weeks; summary of the method: as §1
Mus musculus [5] = test: Immuno-adjuvant activity in BALB/c mouse assessed as increase in anti-OVA Ig2a antibody in serum at 50 ug, sc administered on day 0, 14 and 28 and measured at 4 weeks in presence of chicken egg ovalbumin by ELISA; conditions: dose 50.0 µg, time 6.0 weeks, in the assay text read “measured at 6 weeks” for “measured at 4 weeks”
Summary of the method: (§3)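 Female BALB/c mice (8–10 wk, six per group) immunized s.c. with OVA 20 μg ± adjuvant on days 0, 14, 28. Tail-vein serum taken before each dose and 2 wk after the last. ELISA on OVA-coated (0.1 μg/mL) plates in borate saline pH 8.2. Twofold serum dilutions in duplicate, overnight at 4 °C. HRP anti-mouse IgG/subclass applied 4 h, OPD substrate, read at 490 nm. Concentrations from reference-serum standard curves (4-parameter fit).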

Mus musculus [6] = test: Immuno-adjuvant activity in BALB/c mouse assessed as increase in anti-OVA IgG antibody in serum at 50 ug, sc administered on day 0, 14 and 28 and measured at 4 and 6 weeks in presence of chicken egg ovalbumin by ELISA; conditions: dose 50.0 µg, time 4-6 weeks; summary of the method: as §3
Mus musculus [7] = test: Immuno-adjuvant activity in BALB/c mouse assessed as increase in anti-OVA IgG2a antibody in serum at 50 ug, sc administered on day 0, 14 and 28 and measured at 2 weeks in presence of chicken egg ovalbumin by ELISA; conditions: dose 50.0 µg, time 6.0 weeks, in the assay text read “measured at 6 weeks” for “measured at 2 weeks”; summary of the method: as §3
Mus musculus [8] = test: Immuno-adjuvant activity in BALB/c mouse assessed as increase in ratio of TFH to TFR cells at 50 ug, sc administered on day 0, 14 and 28 and measured at week 6 post immunization by flow cytometry analysis; conditions: dose 50.0 µg, time 6.0 weeks; summary of the method: as §2

Measured: Activity

COc1cccc(COC(=O)CCCCCCCCCCNC(=O)[C@H]2O[C@@H](O[C@H]3CC[C@]4(C)[C@H]5CC=C6[C@@H]7CC(C)(C)CC[C@]7(C(=O)O[C@@H]7O[C@H](C)[C@H](O)[C@H](O)[C@H]7O[C@@H]7O[C@@H](C)[C@H](O[C@@H]8OC[C@@H](O)[C@H](O)[C@H]8O)[C@@H](O[C@@H]8O[C@H](CO)[C@@H](O)[C@H](O[C@@H]9OC[C@@H](O)[C@H](O)[C@H]9O)[C@H]8O)[C@H]7O)[C@H](O)C[C@@]6(C)[C@]5(C)CC[C@H]4[C@]3(C)C=O)[C@H](O[C@@H]3O[C@H](CO)[C@H](O)[C@H](O)[C@H]3O)[C@@H](O[C@@H]3O[C@@H](C)[C@H](O)[C@@H](O)[C@H]3O)[C@@H]2O)c1
active: Mus musculus [1] | Mus musculus [2] | Mus musculus [3] | Mus musculus [4] | Mus musculus [5]

C[C@@H]1O[C@@H](O[C@H]2[C@H](O)[C@@H](C(=O)NCCCCCCCCCCCOCc3ccccc3)O[C@@H](O[C@H]3CC[C@]4(C)[C@H]5CC=C6[C@@H]7CC(C)(C)CC[C@]7(C(=O)O[C@@H]7O[C@H](C)[C@H](O)[C@H](O)[C@H]7O[C@@H]7O[C@@H](C)[C@H](O[C@@H]8OC[C@@H](O)[C@H](O)[C@H]8O)[C@@H](O[C@@H]8O[C@H](CO)[C@@H](O)[C@H](O[C@@H]9OC[C@@H](O)[C@H](O)[C@H]9O)[C@H]8O)[C@H]7O)[C@H](O)C[C@@]6(C)[C@]5(C)CC[C@H]4[C@]3(C)C=O)[C@@H]2O[C@@H]2O[C@H](CO)[C@H](O)[C@H](O)[C@H]2O)[C@H](O)[C@H](O)[C@H]1O
active: Mus musculus [6] | Mus musculus [7]

C[C@@H]1O[C@@H](O[C@H]2[C@H](O)[C@@H](C(=O)NCCCCCCCCCCC(=O)OCc3ccc(F)cc3)O[C@@H](O[C@H]3CC[C@]4(C)[C@H]5CC=C6[C@@H]7CC(C)(C)CC[C@]7(C(=O)O[C@@H]7O[C@H](C)[C@H](O)[C@H](O)[C@H]7O[C@@H]7O[C@@H](C)[C@H](O[C@@H]8OC[C@@H](O)[C@H](O)[C@H]8O)[C@@H](O[C@@H]8O[C@H](CO)[C@@H](O)[C@H](O[C@@H]9OC[C@@H](O)[C@H](O)[C@H]9O)[C@H]8O)[C@H]7O)[C@H](O)C[C@@]6(C)[C@]5(C)CC[C@H]4[C@]3(C)C=O)[C@@H]2O[C@@H]2O[C@H](CO)[C@H](O)[C@H](O)[C@H]2O)[C@H](O)[C@H](O)[C@H]1O
active: Mus musculus [1] | Mus musculus [2] | Mus musculus [3] | Mus musculus [5] | Mus musculus [8]

COc1cc(COC(=O)CCCCCCCCCCNC(=O)[C@H]2O[C@@H](O[C@H]3CC[C@]4(C)[C@H]5CC=C6[C@@H]7CC(C)(C)CC[C@]7(C(=O)O[C@@H]7O[C@H](C)[C@H](O)[C@H](O)[C@H]7O[C@@H]7O[C@@H](C)[C@H](O[C@@H]8OC[C@@H](O)[C@H](O)[C@H]8O)[C@@H](O[C@@H]8O[C@H](CO)[C@@H](O)[C@H](O[C@@H]9OC[C@@H](O)[C@H](O)[C@H]9O)[C@H]8O)[C@H]7O)[C@H](O)C[C@@]6(C)[C@]5(C)CC[C@H]4[C@]3(C)C=O)[C@H](O[C@@H]3O[C@H](CO)[C@H](O)[C@H](O)[C@H]3O)[C@@H](O[C@@H]3O[C@@H](C)[C@H](O)[C@@H](O)[C@H]3O)[C@@H]2O)cc(OC)c1
active: Mus musculus [5]

C[C@@H]1O[C@@H](O[C@H]2[C@H](O)[C@@H](C(=O)NCCCCCCCCCCNC(=O)c3ccccc3)O[C@@H](O[C@H]3CC[C@]4(C)[C@H]5CC=C6[C@@H]7CC(C)(C)CC[C@]7(C(=O)O[C@@H]7O[C@H](C)[C@H](O)[C@H](O)[C@H]7O[C@@H]7O[C@@H](C)[C@H](O[C@@H]8OC[C@@H](O)[C@H](O)[C@H]8O)[C@@H](O[C@@H]8O[C@H](CO)[C@@H](O)[C@H](O[C@@H]9OC[C@@H](O)[C@H](O)[C@H]9O)[C@H]8O)[C@H]7O)[C@H](O)C[C@@]6(C)[C@]5(C)CC[C@H]4[C@]3(C)C=O)[C@@H]2O[C@@H]2O[C@H](CO)[C@H](O)[C@H](O)[C@H]2O)[C@H](O)[C@H](O)[C@H]1O
active: Mus musculus [7]

C[C@@H]1O[C@@H](O[C@H]2[C@H](O)[C@@H](C(=O)NCCCCCCCCCCCOC(=O)c3ccccc3)O[C@@H](O[C@H]3CC[C@]4(C)[C@H]5CC=C6[C@@H]7CC(C)(C)CC[C@]7(C(=O)O[C@@H]7O[C@H](C)[C@H](O)[C@H](O)[C@H]7O[C@@H]7O[C@@H](C)[C@H](O[C@@H]8OC[C@@H](O)[C@H](O)[C@H]8O)[C@@H](O[C@@H]8O[C@H](CO)[C@@H](O)[C@H](O[C@@H]9OC[C@@H](O)[C@H](O)[C@H]9O)[C@H]8O)[C@H]7O)[C@H](O)C[C@@]6(C)[C@]5(C)CC[C@H]4[C@]3(C)C=O)[C@@H]2O[C@@H]2O[C@H](CO)[C@H](O)[C@H](O)[C@H]2O)[C@H](O)[C@H](O)[C@H]1O
active: Mus musculus [6] | Mus musculus [7]

C[C@@H]1O[C@@H](O[C@H]2[C@H](O)[C@@H](C(=O)NCCCCCCCCCCC(=O)OCc3cccc([N+](=O)[O-])c3)O[C@@H](O[C@H]3CC[C@]4(C)[C@H]5CC=C6[C@@H]7CC(C)(C)CC[C@]7(C(=O)O[C@@H]7O[C@H](C)[C@H](O)[C@H](O)[C@H]7O[C@@H]7O[C@@H](C)[C@H](O[C@@H]8OC[C@@H](O)[C@H](O)[C@H]8O)[C@@H](O[C@@H]8O[C@H](CO)[C@@H](O)[C@H](O[C@@H]9OC[C@@H](O)[C@H](O)[C@H]9O)[C@H]8O)[C@H]7O)[C@H](O)C[C@@]6(C)[C@]5(C)CC[C@H]4[C@]3(C)C=O)[C@@H]2O[C@@H]2O[C@H](CO)[C@H](O)[C@H](O)[C@H]2O)[C@H](O)[C@H](O)[C@H]1O
not listed: Mus musculus [6] | Mus musculus [7]
active: all other assays above

C[C@@H]1O[C@@H](O[C@H]2[C@H](O)[C@@H](C(=O)NCCCCCCCCCCC(=O)OCc3cccc(Oc4ccccc4)c3)O[C@@H](O[C@H]3CC[C@]4(C)[C@H]5CC=C6[C@@H]7CC(C)(C)CC[C@]7(C(=O)O[C@@H]7O[C@H](C)[C@H](O)[C@H](O)[C@H]7O[C@@H]7O[C@@H](C)[C@H](O[C@@H]8OC[C@@H](O)[C@H](O)[C@H]8O)[C@@H](O[C@@H]8O[C@H](CO)[C@@H](O)[C@H](O[C@@H]9OC[C@@H](O)[C@H](O)[C@H]9O)[C@H]8O)[C@H]7O)[C@H](O)C[C@@]6(C)[C@]5(C)CC[C@H]4[C@]3(C)C=O)[C@@H]2O[C@@H]2O[C@H](CO)[C@H](O)[C@H](O)[C@H]2O)[C@H](O)[C@H](O)[C@H]1O
active: Mus musculus [3] | Mus musculus [5]
